# HTRA1 inh: HTRA1 (human) protease inhibition. AID 504803. actives 0.5% (n = 340,000). recombinant HTRA1, FP-rhodamine activity-based probe, fluorescence polarization. inhibition, % at 5.96 µM. Q92743; in the data active = inhibition above about 36%;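 also: 0% = enzyme with DMSO and 100% = wells lacking enzyme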
# Tn6 DDE FP: inhibitors of Tn6 peptide binding to human fibrin DD(E); actives 0.21% (n = 370,000); inhibition, % at 8.3 µM; Fibrin DD(E) TRITC-Tn6 fluorescence polarization displacement;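 active = inhibition above a per-campaign cutoff: mean of compounds within control limits plus 3 SD, cut at about 15% in these data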;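 also: 0% = median of all compound wells on the plate and 100% = blocking peptide control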
# Target sequence (P02675 whole entry, looked up): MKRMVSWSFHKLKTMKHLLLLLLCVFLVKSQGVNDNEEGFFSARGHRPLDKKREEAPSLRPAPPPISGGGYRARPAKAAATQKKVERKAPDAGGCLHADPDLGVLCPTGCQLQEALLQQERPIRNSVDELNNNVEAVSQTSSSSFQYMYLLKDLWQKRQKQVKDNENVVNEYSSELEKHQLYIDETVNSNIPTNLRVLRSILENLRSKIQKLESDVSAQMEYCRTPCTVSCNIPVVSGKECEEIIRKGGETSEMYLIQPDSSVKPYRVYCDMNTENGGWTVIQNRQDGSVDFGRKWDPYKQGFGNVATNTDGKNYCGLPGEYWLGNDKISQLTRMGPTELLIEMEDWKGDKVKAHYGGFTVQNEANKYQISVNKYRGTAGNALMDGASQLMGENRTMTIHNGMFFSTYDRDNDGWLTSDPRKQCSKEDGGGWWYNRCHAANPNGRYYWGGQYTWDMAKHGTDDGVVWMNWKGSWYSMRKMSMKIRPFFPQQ
# SIAE inh: inhibitors of human sialic acid acetylesterase SIAE; actives 0.69% (n = 370,000); AID 1053197; SIAE FP-Rh probe binding, fluorescence polarization; Q9HAT2; inhibition, % at 9.66 µM;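 active = inhibition above a cutoff: mean of compounds within the control limits plus 3 SD of those, cut at about 17% in these data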;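 also: 0% = plate median of compound wells and 100% = probe without SIAE protein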
# Tn7 DDE FP: disrupts Tn7 cyclic peptide binding to fibrin D-Dimer-E complex; AID 720508; inhibition, % at 8.3 µM; P02675; FP displacement of FITC-Tn7 peptide from fibrin DD(E); 0% = median of compound wells per plate; actives 0.13% (n = 370,000);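 active = inhibition above the mean of compounds falling within the control limits plus 3 SD of them, cut at about 14% in these data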;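 also: 0% = plate median of compound wells and 100% = 10 µM Aha-Tn7 peptide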
#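 Assay system: human fibrin DD(E). Input: DD(E) 2 µM final. Medium: Tris buffer with calcium and detergent, pH 7.8. Compound dosing: single point at 8.3 µM. Timing: 10 min plus 3 h, room temperature. Technique: fluorescence polarization of the labelled Tn7 tracer. Read-out: percent inhibition. Replicates: singlicate testing.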
# TCR CD3 inh: human TCR-CD3 binding inhibition | TAMRA-labeled TCR probe fluorescence, biochemical | inhibition, % at 9.4 µM | actives 0.37% (n = 360,000) | AID 651800; in the data active = inhibition above about 19%;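 also: recombinant mutant TCR 2C K166C tagged with TAMRA read by polarization; 0% = receptor in buffer alone and 100% = receptor with positive control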
# ABHD4 inh: inhibits mouse alpha/beta hydrolase domain 4 | Q8VD66 | purified mABHD4, FP-Rh probe fluorescence polarization | inhibition, % at 8.92 µM | actives 0.54% (n = 370,000) | AID 720543;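 active = inhibition exceeding the mean over every tested compound plus 3 SD, cut at about 30% in these data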;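 also: 0% = plate median of compound wells and 100% = S159A mutant with DMSO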
#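 Assay system: Wild-type mouse ABHD4 protein | Medium: HEPES pH 7.0 buffer, 150 mM NaCl, 0.01% Pluronic F-127 | Incubation: Enzyme–compound pre-incubation 45 min, then probe 60 min, both 25 °C | Technique: Fluorescence polarization with parallel and perpendicular emission, 525/598 nm | Evaluation: % inhibition of FP-Rh probe binding versus controls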
# SIAE inh conf: human SIAE inhibition, confirmation | shares compounds with SIAE inh | SIAE FP-Rh activity-based probe, fluorescence polarization | inhibition, % at 9.66 µM | actives 13% (n = 2,300);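 active = mean inhibition of the replicates above the hit cutoff set in the primary screen, cut at about 17% in these data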;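 also: 0% = SIAE with DMSO and probe and 100% = probe without SIAE; inhibitors lower polarization as more probe stays unbound to SIAE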
# Starred values were filed as active, the others as inactive; x = no result given. In the library only some 1.8% were active in any assay of this set; here they are far more common.
SMILES,HTRA1 inh,Tn6 DDE FP,SIAE inh,Tn7 DDE FP,TCR CD3 inh,ABHD4 inh,SIAE inh conf
COc1ccc2oc(=O)c(-c3csc(Nc4cccc(O)c4)n3)cc2c1,-7,-20,39*,-7,1,11,-5
Cc1c(NC(=S)NC(=O)c2cccc(Br)c2)c(=O)n(-c2ccccc2)n1C,-5,0,17*,1,1,-1,3
Nc1ccc(C2=Nc3cccc4cccc(c34)N2)cc1,19,-18,24*,6,5,-3,4
O=C(OCC(=O)N1CCN(C(=O)COC(=O)c2ccccc2NCCO)CC1)c1ccccc1NCCO,-1,-3,6,2,-3,3,x
CC(=O)Nc1csc2ccccc12,3,7,-5,-1,5,0,x
CC(OC(=O)c1ccc(Cl)nc1)C(=O)NC1CCCC1 (configuration not stated),-1,-6,19*,3,-5,0,-2
O=C(CN1CCCC1)N1c2ccccc2C=Cc2ccccc21,2,-3,2,6,-5,3,x
Cc1cc(/C=N/NC(=O)c2ccncc2)c(C)n1-c1ccccc1,11,2,1,1,8,3,x
CCCC/C=C1/[C@H](c2ccccc2)N(C)C2=N[C@H](c3ccccc3)CC(=O)N21,x,4,-1,4,x,-1,x
CC(Oc1cc2oc(=O)c3c(c2cc1Cl)CCC3)C(=O)N1C[C@H]2C[C@@H](C1)c1cccc(=O)n1C2 (some centres not stated),-9,-3,18*,-1,0,8,0
Nc1ccc(-c2nc3ccc(N)cc3[nH]2)cc1,10,-1,25*,-4,-9,15,8
COC(=O)C1CN(Cc2ccc(C)cc2)CCS(=O)(=O)N1Cc1cn(Cc2ccc(Cl)cc2)nn1 (configuration not stated),x,13,-2,5,x,0,x
S=c1[nH]nc(-c2ccncc2)n1/N=C/C=C/c1ccco1,8,-1,19*,4,4,17,2
CN1CCN(S(=O)C23CC4CC(CC(C4)C2)C3)CC1 (configuration not stated),-4,-1,7,-5,3,3,x
COCCCN1C(=O)[C@H](CC(=O)N2CCCCC2)[C@]2(C(=O)OC)CCCCC=C12,x,3,6,-4,x,6,x
COC(=O)[C@]12C[C@H](CC(=O)NCc3cccc(C(F)(F)F)c3)C(=O)N(Cc3ccc4c(c3)OCO4)C1=C[C@H](C(C)C)O[C@@H]2C1CC1,x,-7,-7,5,x,-14,x
CC(C)N1CCC(C)(C(=O)Nc2ccc(-n3cccc3)cc2)C1 (configuration not stated),x,4,17*,-5,-7,1,-4
Nc1c(C(=O)Nc2ccccc2)sc2nc(-c3ccco3)ccc12,-7,4,30*,3,6,8,5
Cc1cc(C(=O)Nc2ccc(Nc3ccccc3)cc2)ccc1[N+](=O)[O-],12,-4,19*,1,7,12,19*
CCOc1ccc(Nc2nc(N)c([N+](=O)[O-])c(NCc3ccccc3)n2)cc1,14,1,20*,4,6,2,32*
O=C(c1ccc2c3n(nc2c1)-c1ccccc1CO3)N1CCCCC1,-8,0,17*,7,1,12,-2
CN(C)S(=O)(=O)c1ccc(-c2csc(N/N=C/c3ccc(O)cc3)n2)cc1,26,6,20*,7,-5,-3,24*
O=C(NCCCN1CCOCC1)c1cc(-c2cccs2)on1,1,4,21*,2,2,-1,6
C[C@@H]1CCCCO[C@@H](CN(C)Cc2ccc(C(F)(F)F)cc2)[C@@H](C)CN([C@H](C)CO)C(=O)c2cc(N(C)C)ccc2O1,4,5,22*,-3,0,13,6
COc1ccc(-n2c(COc3ccc(C)cc3)nnc2SCC(=O)c2ccc(-c3ccccc3)cc2)cc1,x,-14,-3,-2,x,-13,x
SMILES,HTRA1 inh,Tn6 DDE FP,SIAE inh,Tn7 DDE FP,TCR CD3 inh,ABHD4 inh,SIAE inh conf
Cc1cc(C)cc(NC(=S)NCc2ccc3[nH]c4c(c3c2)CCCC4)c1,3,3,17*,-3,-9,3,2
CCCC(=O)OC12CCCN(C1)/C(=C/c1cccc(N(C)C)c1)C2 (configuration not stated),x,1,12,0,x,9,x
N#CC(C#N)=Cc1cc2ccccc2nc1N1CCOCC1,5,-10,0,-4,-5,0,x
CC(=O)Nc1ccc(NC(=O)c2cc(S(=O)(=O)N3CCCCC3)ccc2N2CCOCC2)cc1,2,6,-7,-4,4,-3,x
COc1ccc(NC(=O)c2ccc(-c3ccc([N+](=O)[O-])cc3)o2)cc1OC,0,-8,19*,-2,0,3,6
COC(=O)[C@H](CC(C)C)N(CCc1cn(Cc2ccccc2)nn1)S(=O)(=O)c1ccccc1Br,x,-10,-2,0,x,3,x
COc1ccc(N2CCC(CNC(=S)Nc3ccc(C)cc3C)C2)cc1 (configuration not stated),8,0,2,0,4,5,x
O=C(/C=N/O)Nc1ccc2sc3ccccc3c2c1,-7,2,61*,5,0,-8,50*
C=CCN1C(=O)[C@@H](CC(=O)NCc2cccc3ccccc23)[C@]2(C(=O)OCC)CCCCC/C=C/12,x,-2,-2,-1,x,-8,x
O=C(NCCN1CCC(Cc2ccccc2)CC1)C1CCCN(S(=O)(=O)c2ccc([N+](=O)[O-])cc2)C1 (configuration not stated),x,4,-3,8,x,5,x
Cc1ccc2nc(SCC(=O)N/N=C/c3ccco3)cc(C)c2c1,-26,-5,5,-2,6,-3,x
Cc1ccn2cc(-c3ccc(Br)cc3)nc2c1,-7,-2,17*,-5,7,3,-1
CN(c1ccc(NC(=O)Cc2cn(C)c3ccccc23)cc1)c1ccccn1,x,-7,29*,-6,-7,3,29*
Cc1cc(SCC(=O)N/N=C/c2ccc(O)cc2O)nc2ccccc12,0,-6,23*,2,2,-2,-8
COc1ccc(COCC(O)CN2CCc3ccccc3C2)cc1OC (configuration not stated),0,5,20*,5,5,6,-2
COC1=C[C@H](C(=O)NCCNC(C)=O)[C@@]2(C)Cc3ccccc3[C@H]2CC1=O,x,3,3,-12,x,1,x
CC(=O)Nc1ccc(NC(=O)c2ccccc2C)cc1,3,-2,18*,5,6,-4,4
CCC(CO)Nc1cccc2c1S(=O)(=O)N(Cc1cn(Cc3ccc(F)cc3)nn1)Cc1ccccc1O2 (configuration not stated),x,10,0,-11,x,-6,x
O=C1NCCN(CC2CCN(CCc3ccccc3)CC2)C1=O,4,-3,12,-2,-8,8,x
